# Compound activity: PubChem BioAssay, Broad Institute
# Cneo AK release = causes C. neoformans cell lysis | actives 0.2% (n = 360,000) | AID 651654 | lysis activity, % at 15 µM | adenylate kinase release luminescence, 4 h; normalised: neutral wells 0, clomiphene wells 100;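 active = mean lysis activity across replicates of at least 80%, whatever share of replicates individually reach that level; inactive = mean lysis activity below 80%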
#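 Material: C. neoformans cells | Amount: Yeast cell density of 5 × 10^6 cells/mL | Medium: Fresh YPD growth medium | Dosing: Single dose | Times: Static 4 h at 37 °C with compound, 1 h detection | Detection: AK luminescence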
# PglD inh = PglD (C. jejuni) enzyme inhibition | AID 602405 | purified PglD enzyme, DTNB colorimetric CoA detection | inhibition, % at 12.5 µM | actives 0.098% (n = 360,000); in the data active = inhibition above about 16%, passing the limit was not always enough; inconclusive = no clear call, values can overlap the other calls
# rRNA inh HTS = inhibits bacterial ribosomal RNA function over humanized ribosomes. E. coli WT GFP vs humanized-ribosome RFP mutants, fluorescence, 24 h; hits give low values; DMSO median 0, no signal -100. GFP signal change (wild-type ribosome), % (concentration not given with the values). actives 1.6% (n = 350,000). AID 720706;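 active = significant combined selectivity score with lowered wild-type GFP, culture density cut under 30%, mutant RFP and density less affected; inactive = any of these conditions unmet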
# RAD54 branch = RAD54 (human) branch migration inhibition | RAD54 Holliday junction branch migration, FAM/BHQ fluorescence | AID 602329 | inhibition, % at 10.4 µM | actives 0.14% (n = 360,000);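 active = mean normalized replicate activity at least 40 and at least half of replicates scoring 40 or more; inconclusive = only one of the two criteria met; inactive = mean below 40 and under half of replicates reaching 40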;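 also: 0% = median of neutral control wells and 100% = median of positive control wells; inhibitors cause a drop in the FAM fluorescence signal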
# RAD52 anneal inh = inhibitors of human RAD52 DNA annealing; recombinant RAD52 DNA annealing, FRET fluorescence; inhibition, % at 18.7 µM; actives 0.46% (n = 360,000);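 active = every replicate showing at least 50% inhibition; inconclusive = mean inhibition at least 50% but not in every replicate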
# AID977621 = growth inhibition of wild-type GFP E. coli, dose response, H69 mutant RFP, cherry-pick; shares compounds with rRNA inh HTS; activity change, negative = inhibition at 50 µM; 1,900 tested, under 10 active; E. coli wild-type GFP strain growth, fluorescence, 24 h;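 active = Wild-type ribosome reporter drop at least double the humanized mutant ribosome reporter drop, growth loss under a set limit; inconclusive = no clear call, values can overlap the other calls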;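 also: wild-type GFP and H69 mutant RFP strains grown together 50/50 in each well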
# AID977628 = growth of wild-type and h24-humanized E. coli strains – h24 mutant RFP vs wild-type GFP, cherry-pick, dose response | shares compounds with rRNA inh HTS | E. coli WT GFP strain growth, fluorescence, 24 h | activity change, negative = inhibition at 50 µM | 1,900 tested, under 10 active | AID 977628;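 active = compound lowering the normal-ribosome reporter at least twice as much as the humanized-ribosome reporter, growth loss under a set limit; inconclusive = no clear call, values can overlap the other calls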;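 also: wild-type GFP and h24 humanized RFP strains co-cultured 1 to 1 per well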
# An asterisk follows results filed as active; ? = inconclusive; / = no result shown. Rows were chosen to be rich in hits. Some 1.9% of all compounds tested hit in one or more screens of this group.
SMILES,Cneo AK release,PglD inh,rRNA inh HTS,RAD54 branch,RAD52 anneal inh,AID977621,AID977628
C[C@@H]1CN([C@@H](C)CO)C(=O)c2cccc(NC(=O)C3CCOCC3)c2O[C@@H]1CN(C)Cc1ccc(C(=O)Nc2ccccc2N)cc1,/,/,1,/,13,/,/
CCCN1[C@@H]2Cn3c(ccc(C4=CCCCC4)c3=O)[C@H]1[C@@H](C(=O)N1CCOCC1)[C@@H]2CO,0,1,3,16,9,/,/
CCOC(=O)c1sc(NC(C)=O)nc1C,-4,-3,0,-5,0,/,/
COc1ccc(C(=O)CSc2nc3ccccc3n2CC(=O)c2ccccc2)cc1,1,-5,-28*,-16,-24,-1.4,-12
COc1ccc(NC(=O)Nc2ccc3c(c2)C(=O)N([C@@H](C)CO)C[C@H](C)[C@@H](CN(C)S(C)(=O)=O)O3)cc1,0,3,2,-7,0,/,/
CCC(=O)N1CC2(C1)[C@@H](c1ccccc1)[C@@H](CO)N2CC1CC1,/,/,2,/,10,/,/
O=C(Nc1ccccc1)N1CC(=O)N2[C@@H](CO)[C@H](c3ccc(C#Cc4cccnc4)cc3)[C@@H]2C1,/,/,1,/,-10,/,/
Cc1cc(NC(=O)c2sc(Nc3ccc(F)c(Cl)c3)nc2N)no1,-1,2,-22*,0,-2,-10,0.055
CSc1nc2ccc(NS(=O)(=O)c3ccc([N+](=O)[O-])cc3)cc2s1,1,-2,-22*,-12,-9,-14,-7.9
COc1cccc(-c2ccc(SCc3ccccn3)nn2)c1,/,/,-23*,/,-6,/,?
Cc1ccc(NC(=O)COC(=O)CCNS(=O)(=O)c2c(Cl)cccc2Cl)cc1,0,-2,-14*,-3,-73,3.4,-8.1
COc1cc(C2CC(=O)Oc3cc(C)cc(C)c32)cc(OC)c1OC (stereo not given),2,-2,-22*,0,-16,/,-11
O=S(=O)(c1ccccc1)N1CC[C@@H]2[C@H](CO)Nc3ccc(Br)cc3[C@@H]21,-1,7,-42*,4,-8,-12,/
COc1ccc(CN(C)C[C@H]2OCCCC[C@H](C)Oc3ccc(NS(=O)(=O)c4ccc(Cl)cc4)cc3C(=O)N([C@H](C)CO)C[C@@H]2C)cc1,1,-1,5,5,49,/,/
COc1ccc(CN(C)C[C@H]2OCCCC[C@@H](C)Oc3ccc(NS(=O)(=O)c4ccc(Cl)cc4)cc3C(=O)N([C@H](C)CO)C[C@@H]2C)cc1,-1,1,3,-5,50,/,/
CNC[C@H]1OCCCC[C@@H](C)Oc2ccc(NS(=O)(=O)c3ccc(Cl)cc3)cc2C(=O)N([C@H](C)CO)C[C@H]1C,-3,1,2,4,-15,/,/
O=C(COC(=O)CNC(=O)c1ccc(F)cc1)Nc1cccc(S(=O)(=O)N2CCCC2)c1,/,/,-18*,/,-11,-11,-3.9
c1ccc(CSc2nnc(Cc3ccccn3)o2)cc1,-1,-3,/,-5,/,/,/
O=C1c2ccccc2C(c2nnnn2C2CCCCC2)N1CCc1ccc(O)cc1 (stereo not given),/,/,-18*,/,-20,7.9,-5.5
CCCn1nnnc1NCc1ccccc1OCc1cccs1,-2,0,-20*,-10,-9,-10,/
Cn1c(SCc2cccc(F)c2)nnc1-c1ccccn1,3,-1,/,2,/,/,/
Brc1ccccc1Cn1c(-c2cncs2)nc2ccccc21,4,-3,-9.4*,1,-12,-1.9,-11
Cc1cccc(OCCC(=O)Nc2ccc(F)c(F)c2)c1,-1,/,-41*,-1,-7,4.6,/
O=S(=O)(Nc1cccc(-c2ccc(N3CCCCCC3)nn2)c1)c1ccc(F)cc1,-6,-3,-21*,-5,-15,/,?
O=S1(=O)N[C@@H](Cc2ccccc2)COc2cc(N3CCC[C@H]3CO)ccc21,/,/,-16*,/,-38,/,-8.9
